Test results from ChEMBL document CHEMBL1150837, “New sesquiterpene derivatives from the sponge Dysidea species with a selective inhibitor profile against human phospholipase A2 and other leukocyte functions” (J Nat Prod, 2001).
Calls of active or inactive are those of the source. The calls are words filed in the database; no cut-off is given here.

Key:
[1] = biological target: Acidic phospholipase A2 2 (Naja naja) (UniProt P15445); assay: Inhibition of Naja naja venom group 1 secretory phospholipase A2 at 10 uM by liquid scintillation counting
In short: (§1)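 Enzyme diluted in 100 mM Tris-HCl, 1 mM CaCl2, pH 7.5, preincubated 5 min at 37 °C with compound or vehicle. Substrate was autoclaved E. coli CECT 101 membranes labelled with [3H]oleic acid. Reaction ran 15 min, stopped with ice-cold BSA (0.07% w/v final), spun 1200g 10 min at 4 °C, supernatant counted. IC50 from ≥4 concentrations; mean ± SEM, n = 6.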

[2] = biological target: T1, Cytosolic phospholipase A2 (Mus musculus) (UniProt P47713); assay: Inhibition of group 4 cytosolic phospholipase A2 in mouse RAW264.7 cells at 10 uM; format: cell-based
T1 sequence (whole entry): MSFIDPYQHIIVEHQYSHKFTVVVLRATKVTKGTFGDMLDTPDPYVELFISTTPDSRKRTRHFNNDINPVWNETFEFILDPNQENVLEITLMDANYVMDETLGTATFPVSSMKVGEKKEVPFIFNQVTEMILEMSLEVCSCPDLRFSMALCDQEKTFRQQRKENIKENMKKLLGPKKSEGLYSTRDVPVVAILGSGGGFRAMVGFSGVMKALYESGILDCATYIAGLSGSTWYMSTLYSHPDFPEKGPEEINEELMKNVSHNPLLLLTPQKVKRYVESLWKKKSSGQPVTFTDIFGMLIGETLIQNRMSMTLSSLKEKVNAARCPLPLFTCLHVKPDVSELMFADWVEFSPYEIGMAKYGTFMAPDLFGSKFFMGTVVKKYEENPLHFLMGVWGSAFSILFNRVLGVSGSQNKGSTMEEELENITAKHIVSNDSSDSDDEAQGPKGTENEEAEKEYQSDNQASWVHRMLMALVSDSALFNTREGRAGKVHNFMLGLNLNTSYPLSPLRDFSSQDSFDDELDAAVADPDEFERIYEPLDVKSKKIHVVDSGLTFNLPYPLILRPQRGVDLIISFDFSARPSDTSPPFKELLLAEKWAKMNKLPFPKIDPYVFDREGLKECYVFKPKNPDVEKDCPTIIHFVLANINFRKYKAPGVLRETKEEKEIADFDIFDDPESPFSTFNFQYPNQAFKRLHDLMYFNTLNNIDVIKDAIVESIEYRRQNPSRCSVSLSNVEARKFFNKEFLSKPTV
In short: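 Enzyme was the cytosolic fraction of RAW 264.7 macrophages. Substrate 1-palmitoyl-2-[14C]arachidonyl-sn-glycero-3-phosphocholine. Compound added in methanol (<1% final) just before the enzyme. Incubation 60 min at 37 °C, stopped with isopropanol-heptane-H2SO4. Released arachidonate extracted into hexane, cleaned on silica gel and counted. Mean ± SEM, n = 6.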

[3] = system: Neutrophil; assay: Inhibition of cytochalasin B and fMLP-stimulated human neutrophil degranulation assessed as inhibition of elastase release preincubated for 5 mins before cytochalasin B and fMLP challenge measured after 20 mins by microtiter plate assay; format: functional, cell-based
In short: (§2)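 Neutrophils (2.5 × 10^6/mL) preincubated 5 min with compound or vehicle, then stimulated 10 min at 37 °C with cytochalasin B (10 µM) + FMLP (10 nM). Supernatants incubated 20 min at 37 °C with Boc-L-alanine p-nitrophenyl ester (200 µM); p-nitrophenol read at 414 nm. IC50 from ≥4 concentrations, n = 6.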

[4] = system: Neutrophil; assay: Inhibition of cytochalasin B and fMLP-stimulated human neutrophil degranulation assessed as inhibition of elastase release at 10 uM preincubated for 5 mins before cytochalasin B and fMLP challenge measured after 20 mins by microtiter plate assay; format: functional; in short: as §2
[5] = system: Neutrophil; assay: Inhibition of TPA-induced chemiluminescence response in human neutrophils at 10 uM after 7 mins; format: functional
In short: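 Neutrophils (2.5 × 10^6/mL) mixed with luminol (40 µM) and stimulated with 1 µM TPA; chemiluminescence read at 7 min, the time of maximal production. % inhibition at 10 µM; mean ± SEM, n = 6.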

[6] = biological target: T2, Phospholipase A2, membrane associated (Homo sapiens) (UniProt P14555); assay: Inhibition of human synovial recombinant group 2 secretory phospholipase A2 at 10 uM by liquid scintillation counting
T2 sequence (whole entry): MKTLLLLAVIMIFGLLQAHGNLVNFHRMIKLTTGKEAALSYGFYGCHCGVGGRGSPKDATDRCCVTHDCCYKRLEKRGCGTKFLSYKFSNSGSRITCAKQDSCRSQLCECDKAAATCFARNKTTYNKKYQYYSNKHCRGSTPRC
In short: (§3)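 Substrate was E. coli CECT 101 membranes labelled with [3H]oleic acid and autoclaved. Enzyme in 100 mM Tris-HCl/1 mM CaCl2, pH 7.5, was preincubated 5 min at 37 °C with compound or vehicle, then incubated 15 min with membranes. The reaction was stopped with ice-cold BSA (final 0.07%) and centrifuged, and supernatant radioactivity was counted. IC50 from ≥4 concentrations; n = 6.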

[7] = biological target: T3, Phospholipase A2 (Apis mellifera, UniProt P00630); assay: Inhibition of bee venom group 3 secretory phospholipase A2 by liquid scintillation counting; in short: as §1
T3 sequence (P00630 whole entry): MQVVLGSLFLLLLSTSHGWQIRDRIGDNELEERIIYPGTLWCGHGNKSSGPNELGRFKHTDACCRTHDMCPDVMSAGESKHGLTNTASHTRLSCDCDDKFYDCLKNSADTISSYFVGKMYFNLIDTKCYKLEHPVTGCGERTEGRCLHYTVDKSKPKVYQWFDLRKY

[8] = Cytotoxicity against human neutrophils assessed as inhibition of cell viability at 10 uM after 16 to 40 hrs by MTT assay; format: cell-based, Neutrophil; conditions: read-out: INH
In short: (§4)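 Cytotoxicity measured on purified human neutrophils as mitochondrial-dependent reduction of MTT to formazan; compounds tested up to 10 µM, reported as % inhibition of viability. Mean ± SEM, n = 6.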

[9] = biological target: Phospholipase A2, major isoenzyme (Sus scrofa) (UniProt P00592); assay: Inhibition of pig pancreatic group 1 secretory phospholipase A2 at 10 uM by liquid scintillation counting; in short: as §3
[10] = biological target: T4, Phospholipase A2 (Apis mellifera) (UniProt P00630); assay: Inhibition of bee venom group 3 secretory phospholipase A2 at 10 uM by liquid scintillation counting; in short: as §1
T4 sequence (whole entry): T3 sequence (P00630 whole entry)

[11] = biological target: T1, Cytosolic phospholipase A2 (Mus musculus); assay: Inhibition of group 4 cytosolic phospholipase A2 in mouse RAW264.7 cells; format: cell-based
In short: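 Enzyme source was cytosolic fractions of RAW 264.7 cells. Substrate was 1-palmitoyl-2-[14C]arachidonyl-PC (2 × 10^6 cpm). Compounds were added in methanol (final <1%) just before the enzyme. After 60 min at 37 °C, the reaction was stopped with isopropanol/heptane/0.5 M H2SO4 and extracted into hexane with silica gel. Released arachidonate was counted.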

[12] = biological target: T5, Phospholipase A2, membrane associated (Homo sapiens, UniProt P14555); assay: Inhibition of human synovial recombinant group 2 secretory phospholipase A2 by liquid scintillation counting; in short: as §3
T5 sequence (P14555 whole entry): T2 sequence (whole entry)

[13] = biological target: Phospholipase A2, major isoenzyme (Sus scrofa, UniProt P00592); assay: Inhibition of pig pancreatic group 1 secretory phospholipase A2 by liquid scintillation counting; in short: as §3
[14] = Cytotoxicity against human neutrophils up to 10 uM after 16 to 40 hrs by MTT assay; format: cell-based; conditions: neutrophil; in short: as §4
[15] = Homo sapiens, Neutrophil, read-out: IC50

Chain of Acidic phospholipase A2 2 (Naja naja) (P15445 whole entry): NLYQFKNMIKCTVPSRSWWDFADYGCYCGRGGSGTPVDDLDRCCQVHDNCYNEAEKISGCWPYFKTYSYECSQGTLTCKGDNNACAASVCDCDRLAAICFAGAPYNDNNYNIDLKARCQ
Chain of Phospholipase A2, major isoenzyme (Sus scrofa) (P00592 23-146 limits assumed): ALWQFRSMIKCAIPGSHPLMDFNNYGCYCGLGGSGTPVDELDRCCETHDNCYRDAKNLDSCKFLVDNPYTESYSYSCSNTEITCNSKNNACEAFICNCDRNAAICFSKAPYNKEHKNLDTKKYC
Chain of Phospholipase A2, major isoenzyme (P00592 whole entry): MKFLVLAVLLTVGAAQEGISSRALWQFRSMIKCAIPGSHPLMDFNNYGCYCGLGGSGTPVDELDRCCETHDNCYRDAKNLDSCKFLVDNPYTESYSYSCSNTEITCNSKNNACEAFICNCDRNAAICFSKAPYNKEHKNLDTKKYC

Row | SMILES | inhibition [1] [%] | inhibition [2] [%] | IC50 [3, 15] [nM] | inhibition at 10 µM [4] [%] | inhibition at 10 µM [5] [%] | inhibition [6] [%] | IC50 [7] [nM] | cytotoxicity at 10 µM [8] [%] | inhibition [9] [%] | inhibition [10] [%] | inhibition [11] | IC50 [12] [nM] | IC50 [13] [nM] | Activity [14] | IC50 ([3]; neutrophil)
1 | CC1=C(CC/C(C)=C/CCC2=CC[C@H](C3=CC(=O)O[C@H]3O)O[C@H]2O)C(C)(C)CCC1 | 17 | 44.6 |  |  |  |  |  |  |  |  |  |  |  |  | 
2 | COC1=CC(=O)C(O)=C(C[C@@]2(C)CC[C@]3(C)C(C)=CCC[C@H]3[C@H]2C)C1=O [BOLINAQUINONE] | 26 |  | 5200 | 68.1 | 40.1 | 100 | 100 | 14 | 86.4 | 99.1 | inactive | 200 | 400 |  | 
3 | COC(=O)[C@]1(O)C=C(OC)C(=O)[C@@H]1C[C@@]1(C)CC[C@]2(C)C(C)=CCC[C@H]2[C@H]1C [DYSIDENONE A] |  |  |  |  |  |  |  |  |  |  | inactive |  |  | Non-toxic | 
4 | COC(=O)[C@@]1(O)C=C(OC)C(=O)[C@H]1C[C@@]1(C)CC[C@]2(C)C(C)=CCC[C@H]2[C@H]1C [DYSIDENONE B] |  |  |  |  |  |  |  |  |  |  | inactive |  |  | Non-toxic | 
5 | CC1=CCC[C@H]2[C@@H](C)[C@@](C)(CC3=C(O)C(=O)C=C(NCCS(=O)(=O)O)C3=O)CC[C@]12C [DYSIDINE] | 0.7 |  | 1300 | 90.7 | 44.4 | 73.8 |  | 0.3 | 1.2 | 33.4 | inactive | 2000 |  | Non-toxic | Dose-dependent effect
